# Measured values collected from several papers.
# Each line is one published result; the experiments were not run side by side.
# Target: Glycogen synthase kinase-3 beta (GSK3B, Homo sapiens, UniProt P49841)
SMILES,assay,conditions,measurement,value
O=C(O)[C@H]1[C@H](Cn2nnc3ccccc3c2=O)CC[C@@H]1C(=O)c1ccc(OCCC2CCOCC2)cc1,"cell-free assay, competition with immobilised ligand",1 µM,remaining binding,100%
FC(F)(F)Oc1cccc(-c2cnc3ccc(-c4ccncc4)nn23)c1,"enzyme activity, inhibitor, radiometric",5 µM,activity vs control,98%
CN(C)C1CCN(CC#Cc2nn(C3CCCC3)c3nc(NCc4ccccc4)ncc23)C1 (stereo not shown),"enzyme activity, inhibitor, FRET",10 µM,inhibition,7%
Oc1cccc(-c2nc(N3CCOCC3)c3oc4ncccc4c3n2)c1,"enzyme activity, inhibitor",10 µM,remaining activity,48%
Nc1nc(Nc2ccc(S(N)(=O)=O)cc2)nn1C(=O)c1c(F)cccc1F,cell-free assay,0.5 µM,remaining signal,22%
O=C(Nc1cnn(-c2csc(C(=O)NC3COC3)c2)c1)Nc1ccccc1Cl,"enzyme activity, inhibitor",5 µM,remaining activity,95%
N#C[C@@H]1C[C@@H]2C[C@@H]2N1C(=O)[C@@H](N)C12CC3CC(CC(O)(C3)C1)C2,"enzyme activity, inhibitor, ADP detection",100 µM,inhibition,8.2%
CCCOc1ccc([C@H]2[C@H](C(=O)O)[C@@H](c3ccc4c(c3)OCO4)CN2CC(=O)Nc2c(CC)cccc2CC)cc1,"cell-free assay, competition with immobilised ligand",1 µM,remaining binding,73%
CC(C)c1ccc(NC(=O)c2cccs2)c(-c2nc3ccccc3[nH]c2=O)c1,"enzyme activity, inhibitor",1 µM,activity vs control,128%
CC(C)(O)[C@H]1CC[C@H](Nc2ccc3ncc(-c4cccc(C(F)(F)F)c4)n3n2)CC1,"enzyme activity, inhibitor",1 µM,remaining activity,81.6%
COc1cc2c(cc1OC)-c1c(oc3c4c(ccc3c1=O)OC(C)(C)C=C4)CO2,"enzyme activity, inhibitor, ADP detection",100 µM,inhibition,10.4%
Nc1ncnc2c1ncn2[C@@H]1O[C@H](COP(=O)(O)OP(=O)(O)OP(=O)(O)O)[C@@H](O)[C@H]1O,"enzyme activity, substrate, radiometric",,Km,9.3 µM
N#CCCc1ccc2c(c1)-c1[nH]c3ccc([N+](=O)[O-])cc3c1CC(=O)N2,cell-free assay,0.5 µM,remaining signal,2.71%
C[C@@H]1CN(c2cc(-c3n[nH]c4ccc(OC5(C)CC5)cc34)ncn2)C[C@H](C)O1,"cell-free assay, competition with immobilised ligand",0.1 µM,remaining binding,90%
Cn1c(=O)n(-c2ccc(C(C)(C)C#N)cc2)c2c3cc(-c4cnc5ccccc5c4)ccc3ncc21,"enzyme activity, inhibitor",10 µM,remaining activity,76%
Cc1cc(-n2nc(Cc3cc(F)cc(C(F)(F)F)c3)nc2C)ccc1C(N)=O,"cell-free assay, competition with immobilised ligand",1 µM,remaining binding,98%
Cn1sc(=O)n(Cc2ccccc2)c1=O,cell-free assay,0.5 µM,remaining signal,114%
Cc1ncc([N+](=O)[O-])n1CCO,"enzyme activity, inhibitor, ADP detection",100 µM,inhibition,32.8%
Cc1ccc(C(=O)NCc2ccsc2)cc1C#Cc1cn(C(C)C)c2ncnc(N)c12,"enzyme activity, inhibitor",1 µM,activity vs control,102%
Cn1cc(Cl)c2c(Oc3c(F)cc(Nc4cc(Cl)nc(N)n4)cc3F)ccnc21,"cell-free assay, competition with immobilised ligand",0.1 µM,remaining binding,90%
COc1cc(Cl)c(C(=O)N[C@@H](CN[C@H]2CC[C@@H](N)CC2)Cc2ccc(C#N)cc2)cc1-c1ccc(CN[C@H](C)c2ccc(C)cc2)o1,"enzyme activity, inhibitor",1 µM,remaining activity,101%
Cc1sc(C(=O)NC2COC2)cc1-n1cc(NC(=O)Nc2c(F)cccc2Cl)cn1,"enzyme activity, inhibitor",10 µM,remaining activity,94.9%
O=c1cc(-c2cccc3c2Sc2ccccc2S3)oc(N2CCOCC2)c1,"enzyme activity, inhibitor",0.5 µM,remaining activity,98.7%
CN(C)c1ncnc(-c2ccc3nc(Nc4cc(CN5CCN(C(=O)CC(F)(F)F)CC5)ccn4)[nH]c3c2)c1Cl,"cell-free assay, competition with immobilised ligand",1 µM,remaining binding,100%
COc1cc(Nc2cnc(C#N)c(O[C@H](C)CN(C)C)n2)ncc1-c1cnn(C)c1,"enzyme activity, inhibitor, radiometric",1 µM,remaining activity,90%
Fc1ccc([C@@H]2CCNC[C@H]2COc2ccc3c(c2)OCO3)cc1,"enzyme activity, inhibitor, ADP detection",100 µM,inhibition,0.9%
Nc1ncnc2occ(-c3ccc(NC(=O)Nc4cc(C(F)(F)F)ccc4F)cc3)c12,"enzyme activity, inhibitor",20 µM,remaining activity,57%
Cc1nc(C2CCN(C(=O)c3ccc(OC(F)(F)F)cc3N)CC2)c2ncc(N3CCN(C)CC3)cc2n1,"cell-free assay, competition with immobilised ligand",1 µM,remaining binding,100%
Cc1cc(NS(=O)(=O)c2ccc(N)cc2)nc(C)n1,"enzyme activity, inhibitor, ADP detection",100 µM,inhibition,11.7%
O=c1c2ccccc2[nH]c(=S)n1CCN1CCC(=C(c2ccc(F)cc2)c2ccc(F)cc2)CC1,"enzyme activity, inhibitor",0.5 µM,remaining activity,112%
Cc1cccc(C)c1NC(=O)c1ccccc1C(=O)O,"enzyme activity, inhibitor, ADP detection",100 µM,inhibition,18.9%
CC(C)n1cnc2c(Nc3cccc(Cl)c3)nc(NCCO)nc21,cell-free assay,0.5 µM,remaining signal,96%
CC1CCc2c(N3CCC(O)CC3)c(F)cc3c(=O)c(C(=O)O)cn1c23 (stereo not shown),"enzyme activity, inhibitor, ADP detection",100 µM,inhibition,46.1%
O=C1NC(=O)c2cc(Nc3ccc(F)cc3)c(Nc3ccc(F)cc3)cc21,cell-free assay,0.5 µM,remaining signal,89.2%
O=C(O)c1cc(-c2ccc(F)cc2F)ccc1O,"enzyme activity, inhibitor, ADP detection",100 µM,inhibition,38.6%
O=C1Nc2ccc(Cl)cc2C1=Cc1cc(Cl)c(O)c(Cl)c1,cell-free assay,0.5 µM,remaining signal,80.8%
CCC(=O)N[C@H]1CC[C@@H](C(=O)N(C)c2ccc(-c3nc4ccccc4o3)cc2)C1,"cell-free assay, competition with immobilised ligand",1 µM,remaining binding,81%
